Laboratory results taken from ChEMBL document CHEMBL1126931, “Synthesis of 20-hydroxy-, 20-amino-, and 20-nitro-14-hydroxy-21-nor-5 beta,14 beta-pregnane C-3 glycosides and related derivatives: structure-activity relationships of pregnanes that bind to the digitalis receptor” (J Med Chem, 1993).

Target: Sodium/potassium-transporting ATPase
Assay: Inhibition of [3H]- ouabain binding to digitalis receptor
Assay type: protein-complex assay, Cavia porcellus
Procedure, shortened: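 Radioligand binding to the digitalis receptor recognition site of heart muscle, read as displacement of [3H]ouabain.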

| SMILES | IC50 [nM] |
| --- | --- |
| CC1O[C@@H](O[C@H]2CC[C@@]3(C)[C@H](CC[C@@H]4[C@@H]3CC[C@]3(C)[C@@H](CO)CC[C@]43O)C2)C[C@@H](O)[C@@H]1O (stereo partly specified) | 610 |
| CC1O[C@@H](O[C@H]2CC[C@@]3(C)[C@H](CC[C@@H]4[C@@H]3CC[C@]3(C)[C@@H](C[N+](=O)[O-])CC[C@]43O)C2)C[C@@H](O)[C@@H]1O (stereo partly specified) | 88 |
| C[C@H]1O[C@H](O[C@H]2CC[C@@]3(C)[C@H](CC[C@@H]4[C@@H]3CC[C@]3(C)[C@@H](C(=O)CO)CC[C@]43O)C2)[C@H](O)[C@H](O)[C@H]1O | 1070 |
| CC1O[C@@H](O[C@H]2CC[C@@]3(C)[C@H](CC[C@@H]4[C@@H]3CC[C@]3(C)[C@@H](CO)CC[C@]43O)C2)C(O)[C@@H](O)[C@H]1O (stereo partly specified) | 360 |
| CC1O[C@@H](O[C@H]2CC[C@@]3(C)[C@H](CC[C@@H]4[C@@H]3CC[C@]3(C)[C@@H](C[N+](=O)[O-])CC[C@]43O)C2)C(O)[C@@H](O)[C@H]1O (stereo partly specified) | 12 |
| CC1O[C@@H](O[C@H]2CC[C@@]3(C)[C@H](CC[C@@H]4[C@@H]3CC[C@]3(C)[C@@H](C(=O)O)CC[C@]43O)C2)C[C@@H](O)[C@@H]1O (stereo partly specified) | 36000 |
| COC(=O)[C@H]1CC[C@]2(O)[C@@H]3CC[C@@H]4C[C@@H](O[C@H]5C[C@@H](O)[C@H](O)C(C)O5)CC[C@]4(C)[C@H]3CC[C@]12C (stereo partly specified) | 15000 |
| CC1O[C@@H](O[C@H]2CC[C@@]3(C)[C@H](CC[C@@H]4[C@@H]3CC[C@]3(C)[C@@H](CN)CC[C@]43O)C2)C(O)[C@@H](O)[C@H]1O (stereo partly specified) | 99 |
| CC1O[C@@H](O[C@H]2CC[C@@]3(C)[C@H](CC[C@@H]4[C@@H]3CC[C@]3(C)[C@@H](CC[N+](=O)[O-])CC[C@]43O)C2)C(O)[C@@H](O)[C@H]1O (stereo partly specified) | 45 |
| C[C@H]1O[C@@H](O[C@H]2CC[C@@]3(C)[C@H](CC[C@@H]4[C@@H]3CC[C@]3(C)[C@@H](CN)CC[C@]43O)C2)C[C@@H](O)[C@@H]1O | 270 |
| C[C@H]1O[C@@H](O[C@H]2[C@@H](O)C[C@H](O[C@H]3[C@@H](O)C[C@H](O[C@H]4CC[C@@]5(C)[C@H](CC[C@@H]6[C@@H]5CC[C@]5(C)[C@@H](C7=CC(=O)OC7)CC[C@]65O)C4)O[C@@H]3C)O[C@@H]2C)C[C@H](O)[C@@H]1O [DIGITOXIN] | 8 |
